Experimental data as given in ChEMBL document CHEMBL1154676, “Synthetic mRNA splicing modulator compounds with in vivo antitumor activity” (J Med Chem, 2009).

How the values were obtained:
SF-295 = assay: Growth inhibition of human SF295 cells by sulforhodamine B assay; type: functional
HT-29 = assay: Growth inhibition of human HT-29 cells by sulforhodamine B assay; type: functional
HCT-15 = assay: Growth inhibition of human HCT15 cells by sulforhodamine B assay; type: functional
HCC 2998 = assay: Growth inhibition of human HCC2998 cells by sulforhodamine B assay; type: functional
NCI-H460 = assay: Growth inhibition of human NCI-H460 cells by sulforhodamine B assay; type: functional
NCI-H23 = assay: Growth inhibition of human NCI-H23 cells by sulforhodamine B assay; type: functional
HOP-92 = assay: Growth inhibition of human HOP92 cells by sulforhodamine B assay; type: functional
HOP-62 = assay: Growth inhibition of human HOP62 cells by sulforhodamine B assay; type: functional
EKVX = assay: Growth inhibition of human EKVX cells by sulforhodamine B assay; type: functional
A549 = assay: Growth inhibition of human A549 cells by sulforhodamine B assay; type: functional
[1] = Growth inhibition of human […] cells by sulforhodamine B assay; type: functional
HL-60(TB) = assay: Growth inhibition of human HL-60(TB) cells by sulforhodamine B assay; type: functional
[2] = Cytotoxicity against HFF/tert2 after 72 hrs by XTT assay; parameters: species or system Homo sapiens
Outline: (§1)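 Cells grown at 37 °C, 5% CO2; HFF in DMEM with 10% FBS, PrEC in prostate epithelial growth medium. Adherent lines seeded overnight, suspension lines same day; compounds diluted from DMSO stocks into media at various final concentrations, 72 h exposure. XTT reagent added 4 h, absorbance 490 nm (reference 690 nm). Growth as % of vehicle; IC50 from sigmoidal dose-response fit; mean ± SEM, three independent experiments.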

HFF = assay: Cytotoxicity against HFF cells after 72 hrs by XTT assay; type: cell-based; details: Homo sapiens; outline: as §1
PrEC = assay: Cytotoxicity against human PrEC cells after 72 hrs by XTT assay; type: cell-based; outline: as §1
[3] = Cytotoxicity against human BT-3 cells after 72 hrs by XTT assay; type: functional, cell-based; details: BT-3, 72 h; outline: as §1
[4] = Cytotoxicity against human BT-14 cells after 72 hrs by XTT assay; type: functional, cell-based; details: BT-14, 72 h; outline: as §1
[5] = Cytotoxicity against human SJ-GBM2 cells after 72 hrs by XTT assay; type: functional, cell-based; outline: as §1
[6] = Cytotoxicity against human NB-EBc1 cells after 72 hrs by XTT assay; type: functional, cell-based; details: NB-EBc1, 72 h; outline: as §1
[7] = Cytotoxicity against human Rh41 cells after 72 hrs by XTT assay; type: functional, cell-based; details: Rh41, 72 h; outline: as §1
Ramos = assay: Cytotoxicity against human Ramos cells after 72 hrs by XTT assay; type: functional, cell-based; outline: as §1
SK-MEL-28 [8] = assay: Cytotoxicity against human SK-MEL-28 cells after 72 hrs by XTT assay; type: functional, cell-based; details: SK-MEL-28, 72 h; outline: as §1
WiDr = assay: Cytotoxicity against human WiDr cells after 72 hrs by XTT assay; type: functional, cell-based; outline: as §1
PC-3 = assay: Cytotoxicity against human PC3 cells after 72 hrs by XTT assay; type: functional, cell-based; details: PC-3, 72 h; outline: as §1
JVM-2 = assay: Cytotoxicity against human JVM2 cells after 72 hrs by XTT assay; type: functional, cell-based; details: JVM-2, 72 h; outline: as §1
[9] = Cytotoxicity against human JeKo1 cells after 72 hrs by XTT assay; type: functional, cell-based; details: JeKo-1, 72 h; outline: as §1
Mus musculus [10] = assay: Toxicity in NOD/SCID mouse assessed as phosphorus level at 5 to 50 mg/kg, iv and po for 5 days; type: organism-based; parameters: dose 5-50 mg/kg, route oral; details: in vivo, 120 h
Mus musculus [11] = assay: Toxicity in NOD/SCID mouse assessed as sodium level at 5 to 50 mg/kg, […] for 5 days; type: organism-based; parameters: dose 5-50 mg/kg; details: in vivo, po, 120 h
Mus musculus [12] = assay: Toxicity in NOD/SCID mouse assessed as total protein level at 5 to 50 mg/kg, […] for 5 days; type: organism-based; parameters: dose 5-50 mg/kg; details: in vivo, po, 120 h
Mus musculus [13] = assay: Toxicity in NOD/SCID mouse assessed as thrombocytopenia at 5 to 50 mg/kg, iv and po for 5 days; type: organism-based; parameters: dose 5-50 mg/kg, route oral; details: in vivo, 120 h
Mus musculus [14] = assay: Toxicity in NOD/SCID mouse assessed as weight loss at 5 to 50 mg/kg, iv and po for 5 days after 1 week; type: organism-based; parameters: dose 5-50 mg/kg, route oral; details: in vivo, 168 h
Mus musculus [15] = assay: Toxicity in NOD/SCID mouse assessed as total necropsies at 5 to 50 mg/kg, […] for 5 days; type: organism-based; parameters: dose 5-50 mg/kg; details: in vivo, po, 120 h
BT-549 = assay: Growth inhibition of human BT549 cells by sulforhodamine B assay; type: functional
MDA-MB-231 = assay: Growth inhibition of human MDA-MB-231 cells by sulforhodamine B assay; type: functional
DU-145 = assay: Growth inhibition of human DU145 cells by sulforhodamine B assay; type: functional
UO-31 = assay: Growth inhibition of human UO31 cells by sulforhodamine B assay; type: functional
CAKI-1 = assay: Growth inhibition of human Caki1 cells by sulforhodamine B assay; type: functional
SK-OV-3 = assay: Growth inhibition of human SKOV3 cells by sulforhodamine B assay; type: functional
SK-MEL-5 = assay: Growth inhibition of human SK-MEL-5 cells by sulforhodamine B assay; type: functional
SK-MEL-28 [16] = assay: Growth inhibition of human SK-MEL-28 cells by sulforhodamine B assay; type: functional
M14 = assay: Growth inhibition of human M14 cells by sulforhodamine B assay; type: functional
LOX IMVI = assay: Growth inhibition of human LOXIMVI cells by sulforhodamine B assay; type: functional
[17] = read-out: Log10GI50 (converted)
[18] = read-out: Log10LC50 (converted)

CC(/C=C/[C@@H]1C[C@]2(CO2)CC(C)(C)O1)=C\C[C@H]1CC[C@@H](NC(=O)/C=C\[C@H](C)OC(=O)C(C)C)CC1
GI50 (SF-295; [17]): 339 nM | CC50 (SF-295; [18]): > 100000 nM | TGI (SF-295; read-out: Log10TGI (converted)): 2510 nM | GI50 (HT-29; [17]): 191 nM | CC50 (HT-29; [18]): > 100000 nM | TGI (HT-29; read-out: Log10TGI (converted)): 10000 nM | GI50 (HCT-15; [17]): 794 nM | CC50 (HCT-15; [18]): > 100000 nM | TGI (HCT-15; read-out: Log10TGI (converted)): 34700 nM | GI50 (HCC 2998; [17]): 3470 nM | CC50 (HCC 2998; [18]): > 100000 nM | TGI (HCC 2998; read-out: Log10TGI (converted)): > 100000 nM | GI50 (NCI-H460; [17]): 501 nM | CC50 (NCI-H460; [18]): > 100000 nM | TGI (NCI-H460; read-out: Log10TGI (converted)): > 100000 nM | GI50 (NCI-H23; [17]): 537 nM | CC50 (NCI-H23; [18]): > 100000 nM | TGI (NCI-H23; read-out: Log10TGI (converted)): 33900 nM | GI50 (HOP-92; [17]): 575 nM | CC50 (HOP-92; [18]): > 100000 nM | TGI (HOP-92; read-out: Log10TGI (converted)): > 100000 nM | GI50 (HOP-62; [17]): 457 nM | CC50 (HOP-62; [18]): > 100000 nM | TGI (HOP-62; read-out: Log10TGI (converted)): > 100000 nM | GI50 (EKVX; [17]): 676 nM | CC50 (EKVX; [18]): > 100000 nM | TGI (EKVX; read-out: Log10TGI (converted)): 12900 nM | GI50 (A549; [17]): 912 nM | CC50 (A549; [18]): > 100000 nM | TGI (A549; read-out: Log10TGI (converted)): > 100000 nM | GI50 [1, 17]: 427 nM | CC50 [1, 18]: > 100000 nM | TGI ([1]; read-out: Log10TGI (converted)): 4680 nM | GI50 (HL-60(TB); [17]): 129 nM | CC50 (HL-60(TB); [18]): 74100 nM | TGI (HL-60(TB); read-out: Log10TGI (converted)): 525 nM | IC50 [2]: 9690 nM | IC50 (HFF): > 10000 nM | IC50 (PrEC): 7010 nM | IC50 [3]: 4410 nM | IC50 [4]: 1340 nM | IC50 [5]: 900 nM | IC50 [6]: 660 nM | IC50 [7]: 550 nM | IC50 (Ramos): 80 nM | IC50 (SK-MEL-28 [8]): 550 nM | IC50 (WiDr): 910 nM | IC50 (PC-3): 2200 nM | IC50 (JVM-2): 190 nM | IC50 [9]: 120 nM | Activity (Mus musculus [10]): Non-toxic | Activity (Mus musculus [11]): Non-toxic | Activity (Mus musculus [12]): Non-toxic | Activity (Mus musculus [13]): Non-toxic | Activity (Mus musculus [14]): Non-toxic | Activity (Mus musculus [15]): Non-toxic | GI50 (BT-549; [17]): 138 nM | CC50 (BT-549; [18]): > 100000 nM | TGI (BT-549; read-out: Log10TGI (converted)): 776 nM | GI50 (MDA-MB-231; [17]): 955 nM | CC50 (MDA-MB-231; [18]): > 100000 nM | TGI (MDA-MB-231; read-out: Log10TGI (converted)): > 100000 nM | GI50 (DU-145; [17]): 550 nM | CC50 (DU-145; [18]): > 100000 nM | TGI (DU-145; read-out: Log10TGI (converted)): > 100000 nM | GI50 (UO-31; [17]): 3980 nM | CC50 (UO-31; [18]): > 100000 nM | TGI (UO-31; read-out: Log10TGI (converted)): > 100000 nM | GI50 (CAKI-1; [17]): 302 nM | CC50 (CAKI-1; [18]): > 100000 nM | TGI (CAKI-1; read-out: Log10TGI (converted)): 2140 nM | GI50 (SK-OV-3; [17]): 912 nM | CC50 (SK-OV-3; [18]): > 100000 nM | TGI (SK-OV-3; read-out: Log10TGI (converted)): > 100000 nM | GI50 (SK-MEL-5; [17]): 316 nM | CC50 (SK-MEL-5; [18]): 10200 nM | TGI (SK-MEL-5; read-out: Log10TGI (converted)): 1950 nM | GI50 (SK-MEL-28 [16]; [17]): 324 nM | CC50 (SK-MEL-28 [16]; [18]): > 100000 nM | TGI (SK-MEL-28 [16]; read-out: Log10TGI (converted)): 6460 nM | GI50 (M14; [17]): 229 nM | CC50 (M14; [18]): > 100000 nM | TGI (M14; read-out: Log10TGI (converted)): 13800 nM | GI50 (LOX IMVI; [17]): 79.4 nM | CC50 (LOX IMVI; [18]): 55000 nM
